# ChEMBL document CHEMBL3627671, “Novel derivatives of nitro-substituted salicylic acids: Synthesis, antimicrobial activity and cytotoxicity” (Bioorg Med Chem, 2015)
# What was measured:
# Mycobacterium avium [1] = assay: Antimycobacterial activity against Mycobacterium avium 330/80 after 14 days; assay type: functional; details: 330/80, 336 h
# Mycobacterium kansasii [2] = assay: Antimycobacterial activity against Mycobacterium kansasii 235/80 after 14 days; assay type: functional; details: 235/80, 336 h
# Summary of the method: (§1)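 Šula's semisynthetic medium micromethod at 37 °C, read after 7, 14 and 21 days. The 1.0 McFarland suspension was diluted 10^-4. MIC determined. 6509/96 is a clinical isolate.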
# Mycobacterium kansasii [3] = assay: Antimycobacterial activity against Mycobacterium kansasii 6509/96 after 14 days; assay type: functional; details: 6509/96, 336 h; summary of the method: as §1
# Mycobacterium kansasii [4] = assay: Antimycobacterial activity against Mycobacterium kansasii 235/80 after 7 days; assay type: functional; details: 235/80, 168 h; summary of the method: as §1
# [5] = test system: Mycobacterium tuberculosis; assay: Antimycobacterial activity against Mycobacterium tuberculosis H37Rv 331/88 after 14 days; assay type: functional; details: H37Rv 331/88, 336 h
# Mycobacterium kansasii [6] = assay: Antimycobacterial activity against Mycobacterium kansasii 6509/96 after 21 days; assay type: functional; details: 6509/96, 504 h; summary of the method: as §1
# HepG2 = assay: Cytotoxicity against human HepG2 cells after 24 hrs […]; assay type: cell-based; details: HepG2, 24 h
# [7] = Selectivity index, ratio of CI50 for human HepG2 cells to MIC100 for Mycobacterium tuberculosis H37Rv 331/88
# Mycobacterium kansasii [8] = assay: Antimycobacterial activity against Mycobacterium kansasii 235/80 after 21 days; assay type: functional; details: 235/80, 504 h; summary of the method: as §1
# Mycobacterium kansasii [9] = assay: Antimycobacterial activity against Mycobacterium kansasii 6509/96 after 7 days; assay type: functional; details: 6509/96, 168 h; summary of the method: as §1
# [10] = test system: Mycobacterium tuberculosis; assay: Antimycobacterial activity against Mycobacterium tuberculosis H37Rv 331/88 after 21 days; assay type: functional; details: H37Rv 331/88, 504 h
# Mycobacterium avium [11] = assay: Antimycobacterial activity against Mycobacterium avium 330/80 after 21 days; assay type: functional; details: 330/80, 504 h
# Trichosporon asahii [12] = assay: Antifungal activity against Trichosporon asahii 1188 after 48 hrs by microdilution broth method; assay type: functional; details: Trichosporon asahii, 1188, 48 h
# Summary of the method: (§2)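 CLSI M27-A3 broth microdilution in RPMI 1640 with glutamine, buffered to pH 7.0 with MOPS; DMSO diluent. Yeast inoculum 5 × 10^3 ± 0.2 CFU/mL. Moulds grown on Sabouraud agar 3–10 days before spore harvest, final inoculum 0.5-5 × 10^4 CFU/mL, checked in a Bürker chamber. Incubated dark, humid, 35 °C, read at 24 and 48 h visually and at 540 nm. MIC taken as ≥80% (yeasts) or ≥50% (filamentous) growth reduction versus control.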
# Staphylococcus aureus [13] = assay: Antibacterial activity against methicillin-resistant Staphylococcus aureus H 5996/08 after 24 hrs by microdilution broth method; assay type: functional; details: H 5996/08, 24 h
# [14] = test system: Staphylococcus epidermidis; assay: Antibacterial activity against Staphylococcus epidermidis H 6966/08 after 24 hrs by microdilution broth method; assay type: functional; details: H 6966/08, 24 h
# Summary of the method: (§3)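 Mueller-Hinton broth microdilution (modified M07-A07), pH 7.4 (±0.2). Compounds dissolved in DMSO, tested at final 500 to 0.49 µmol/L. Inoculum in sterile water matched to 0.5 McFarland. Incubated in the dark, humid atmosphere, 35 °C, read at 24 and 48 h visually and at 540 nm. MIC taken as ≥95% growth reduction (IC95) versus control.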
# Aspergillus fumigatus [15] = assay: Antifungal activity against Aspergillus fumigatus 231 after 48 hrs by microdilution broth method; assay type: functional; details: Aspergillus fumigatus, 231, 48 h; summary of the method: as §2
# Escherichia coli [16] = assay: Antibacterial activity against Escherichia coli CCM4517 after 48 hrs by microdilution broth method; assay type: functional; details: CCM4517, 48 h; summary of the method: as §3
# Candida tropicalis [17] = assay: Antifungal activity against Candida tropicalis 156 after 24 hrs by microdilution broth method; assay type: functional; details: Candida tropicalis, 156, 24 h; summary of the method: as §2
# Candida albicans [18] = assay: Antifungal activity against Candida albicans ATCC 44859 after 48 hrs by microdilution broth method; assay type: functional; details: ATCC 44859, 48 h; summary of the method: as §2
# Staphylococcus aureus [19] = assay: Antibacterial activity against methicillin-resistant Staphylococcus aureus H 5996/08 after 48 hrs by microdilution broth method; assay type: functional; details: H 5996/08, 48 h
# Candida albicans [20] = assay: Antifungal activity against Candida albicans ATCC 44859 after 24 hrs by microdilution broth method; assay type: functional; details: ATCC 44859, 24 h; summary of the method: as §2
# Lichtheimia corymbifera [21] = assay: Antifungal activity against Absidia corymbifera 272 after 24 hrs by microdilution broth method; assay type: functional; details: Lichtheimia corymbifera, 272, 24 h; summary of the method: as §2
# Pichia kudriavzevii [22] = assay: Antifungal activity against Candida krusei E28 after 24 hrs by microdilution broth method; assay type: functional; details: E28, 24 h; summary of the method: as §2
# Escherichia coli [23] = assay: Antibacterial activity against Escherichia coli CCM4517 after 24 hrs by microdilution broth method; assay type: functional; details: CCM4517, 24 h; summary of the method: as §3
# Staphylococcus aureus [24] = assay: Antibacterial activity against Staphylococcus aureus CCM 4516/08 after 24 hrs by microdilution broth method; assay type: functional; details: CCM 4516/08, 24 h
# Nakaseomyces glabratus [25] = assay: Antifungal activity against Candida glabrata 20/I after 24 hrs by microdilution broth method; assay type: functional; summary of the method: as §2
# [26] = test system: Trichophyton mentagrophytes; assay: Antifungal activity against Trichophyton mentagrophytes 445 after 24 hrs by microdilution broth method; assay type: functional; details: Trichophyton mentagrophytes, 445, 24 h
# Candida tropicalis [27] = assay: Antifungal activity against Candida tropicalis 156 after 48 hrs by microdilution broth method; assay type: functional; details: Candida tropicalis, 156, 48 h; summary of the method: as §2
# Staphylococcus aureus [28] = assay: Antibacterial activity against Staphylococcus aureus CCM 4516/08 after 48 hrs by microdilution broth method; assay type: functional; details: CCM 4516/08, 48 h
# Nakaseomyces glabratus [29] = assay: Antifungal activity against Candida glabrata 20/I after 48 hrs by microdilution broth method; assay type: functional; summary of the method: as §2
# [30] = test system: Trichophyton mentagrophytes; assay: Antifungal activity against Trichophyton mentagrophytes 445 after 48 hrs by microdilution broth method; assay type: functional; details: Trichophyton mentagrophytes, 445, 48 h
# Enterococcus sp. [31] = assay: Antibacterial activity against Enterococcus sp. J 14365/08 after 24 hrs by microdilution broth method; assay type: functional; details: J 14365/08, 24 h; summary of the method: as §3
# Enterococcus sp. [32] = assay: Antibacterial activity against Enterococcus sp. J 14365/08 after 48 hrs by microdilution broth method; assay type: functional; details: J 14365/08, 48 h; summary of the method: as §3
# [33] = test system: Staphylococcus epidermidis; assay: Antibacterial activity against Staphylococcus epidermidis H 6966/08 after 48 hrs by microdilution broth method; assay type: functional; details: H 6966/08, 48 h; summary of the method: as §3
# Pseudomonas aeruginosa [34] = assay: Antibacterial activity against Pseudomonas aeruginosa CCM 1961 after 48 hrs by microdilution broth method; assay type: functional; details: CCM 1961, 48 h; summary of the method: as §3
# Klebsiella pneumoniae [35] = assay: Antibacterial activity against Klebsiella pneumoniae D 11750/08 after 24 hrs by microdilution broth method; assay type: functional; details: D 11750/08, 24 h; summary of the method: as §3
# Klebsiella pneumoniae [36] = assay: Antibacterial activity against ESBL-positive Klebsiella pneumoniae J 14368/08 after 24 hrs by microdilution broth method; assay type: functional; details: J 14368/08, 24 h; summary of the method: as §3
# Klebsiella pneumoniae [37] = assay: Antibacterial activity against ESBL-positive Klebsiella pneumoniae J 14368/08 after 48 hrs by microdilution broth method; assay type: functional; details: J 14368/08, 48 h; summary of the method: as §3
# Lichtheimia corymbifera [38] = assay: Antifungal activity against Absidia corymbifera 272 after 48 hrs by microdilution broth method; assay type: functional; details: Lichtheimia corymbifera, 272, 48 h; summary of the method: as §2
# Trichosporon asahii [39] = assay: Antifungal activity against Trichosporon asahii 1188 after 24 hrs by microdilution broth method; assay type: functional; details: Trichosporon asahii, 1188, 24 h; summary of the method: as §2
# Pseudomonas aeruginosa [40] = assay: Antibacterial activity against Pseudomonas aeruginosa CCM 1961 after 24 hrs by microdilution broth method; assay type: functional; details: CCM 1961, 24 h; summary of the method: as §3
# Pichia kudriavzevii [41] = assay: Antifungal activity against Candida krusei E28 after 48 hrs by microdilution broth method; assay type: functional; details: E28, 48 h; summary of the method: as §2
# Klebsiella pneumoniae [42] = assay: Antibacterial activity against Klebsiella pneumoniae D 11750/08 after 48 hrs by microdilution broth method; assay type: functional; details: D 11750/08, 48 h; summary of the method: as §3
# Aspergillus fumigatus [43] = assay: Antifungal activity against Aspergillus fumigatus 231 after 24 hrs by microdilution broth method; assay type: functional; details: Aspergillus fumigatus, 231, 24 h; summary of the method: as §2
compound,measurement,setting,value
O=C(Nc1ccc(Cl)c(Cl)c1)c1cccc([N+](=O)[O-])c1O,MIC,Mycobacterium avium [1],250 µM
same,MIC,Mycobacterium kansasii [2],62.5 µM
same,MIC,Mycobacterium kansasii [3],62.5 µM
same,MIC,Mycobacterium kansasii [4],32 µM
same,MIC,[5],16 µM
same,MIC,Mycobacterium kansasii [6],62.5 µM
same,IC50,HepG2,5.9 µM
same,Selectivity Index,[7],0.184
same,MIC,Mycobacterium kansasii [8],62.5 µM
same,MIC,Mycobacterium kansasii [9],62.5 µM
same,MIC,[10],32 µM
same,MIC,Mycobacterium avium [11],250 µM
O=C(Nc1ccc([N+](=O)[O-])cc1)c1ccc([N+](=O)[O-])cc1O,MIC,Trichosporon asahii [12],> 500 µM
same,MIC,Staphylococcus aureus [13],31.2 µM
same,MIC,[14],62.5 µM
same,MIC,Mycobacterium avium [1],62.5 µM
same,MIC,Mycobacterium kansasii [2],16 µM
same,MIC,Aspergillus fumigatus [15],> 500 µM
same,MIC,Escherichia coli [16],> 500 µM
same,MIC,Candida tropicalis [17],> 500 µM
same,MIC,Candida albicans [18],> 500 µM
same,MIC,Staphylococcus aureus [19],31.2 µM
same,MIC,Candida albicans [20],> 500 µM
same,MIC,Mycobacterium kansasii [3],32 µM
same,MIC,Lichtheimia corymbifera [21],> 500 µM
same,MIC,Pichia kudriavzevii [22],> 500 µM
same,MIC,Mycobacterium kansasii [4],8 µM
same,MIC,[5],8 µM
same,MIC,Escherichia coli [23],500 µM
same,MIC,Mycobacterium kansasii [6],32 µM
same,MIC,Staphylococcus aureus [24],62.5 µM
same,MIC,Nakaseomyces glabratus [25],> 500 µM
same,MIC,[26],> 500 µM
same,MIC,Candida tropicalis [27],> 500 µM
same,MIC,Staphylococcus aureus [28],62.5 µM
same,MIC,Nakaseomyces glabratus [29],> 500 µM
same,MIC,[30],> 500 µM
same,MIC,Enterococcus sp. [31],500 µM
same,MIC,Enterococcus sp. [32],> 500 µM
same,MIC,[33],62.5 µM
same,MIC,Pseudomonas aeruginosa [34],> 500 µM
same,MIC,Mycobacterium kansasii [8],32 µM
same,MIC,Mycobacterium kansasii [9],32 µM
same,MIC,Klebsiella pneumoniae [35],500 µM
same,MIC,Klebsiella pneumoniae [36],500 µM
same,MIC,[10],16 µM
same,MIC,Klebsiella pneumoniae [37],> 500 µM
same,MIC,Lichtheimia corymbifera [38],> 500 µM
same,MIC,Mycobacterium avium [11],62.5 µM
same,MIC,Trichosporon asahii [39],> 500 µM
same,MIC,Pseudomonas aeruginosa [40],500 µM
same,MIC,Pichia kudriavzevii [41],> 500 µM
same,MIC,Klebsiella pneumoniae [42],> 500 µM
same,MIC,Aspergillus fumigatus [43],> 500 µM
O=C(Nc1cccc(I)c1)c1cc([N+](=O)[O-])ccc1O,MIC,Trichosporon asahii [12],500 µM
same,MIC,Staphylococcus aureus [13],31.2 µM
same,MIC,[14],31.2 µM
same,MIC,Mycobacterium avium [1],125 µM
same,MIC,Mycobacterium kansasii [2],32 µM
same,MIC,Aspergillus fumigatus [15],250 µM
same,MIC,Escherichia coli [16],> 500 µM
same,MIC,Candida tropicalis [17],500 µM
same,MIC,Candida albicans [18],> 500 µM
same,MIC,Staphylococcus aureus [19],31.2 µM
same,MIC,Candida albicans [20],500 µM
same,MIC,Mycobacterium kansasii [3],62.5 µM
same,MIC,Lichtheimia corymbifera [21],500 µM
same,MIC,Pichia kudriavzevii [22],500 µM
same,MIC,Mycobacterium kansasii [4],16 µM
same,MIC,[5],16 µM
same,MIC,Escherichia coli [23],> 500 µM
same,MIC,Mycobacterium kansasii [6],62.5 µM
same,MIC,Staphylococcus aureus [24],31.2 µM
same,MIC,Nakaseomyces glabratus [25],500 µM
same,MIC,[26],125 µM
same,MIC,Candida tropicalis [27],500 µM
same,MIC,Staphylococcus aureus [28],31.2 µM
same,MIC,Nakaseomyces glabratus [29],500 µM
same,MIC,[30],125 µM
same,MIC,Enterococcus sp. [31],250 µM
same,MIC,Enterococcus sp. [32],> 500 µM
same,MIC,[33],31.2 µM
same,MIC,Pseudomonas aeruginosa [34],> 500 µM
same,MIC,Mycobacterium kansasii [8],62.5 µM
same,MIC,Mycobacterium kansasii [9],32 µM
same,MIC,Klebsiella pneumoniae [35],> 500 µM
same,MIC,Klebsiella pneumoniae [36],> 500 µM
same,MIC,[10],16 µM
same,MIC,Klebsiella pneumoniae [37],> 500 µM
same,MIC,Lichtheimia corymbifera [38],> 500 µM
same,MIC,Mycobacterium avium [11],125 µM
same,MIC,Trichosporon asahii [39],250 µM
same,MIC,Pseudomonas aeruginosa [40],> 500 µM
same,MIC,Pichia kudriavzevii [41],500 µM
same,MIC,Klebsiella pneumoniae [42],> 500 µM
same,MIC,Aspergillus fumigatus [43],250 µM
